Laboratory results taken from ChEMBL document CHEMBL4265973, “Broad-spectrum antibacterial amphiphilic aminoglycosides: A new focus on the structure of the lipophilic groups extends the series of active dialkyl neamines” (Eur J Med Chem, 2018).
In brackets after ≈: the same amount, converted by molar mass. Activity calls are given as the source filed them. The calls are words filed in the database; no cut-off is given here.

Tests used:
[1] = test system: Pseudomonas aeruginosa; assay: Antibacterial activity against Pseudomonas aeruginosa ATCC 27853 measured over 1 month by microdilution assay; format: functional, organism-based
Outline: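 Serial passage of P. aeruginosa ATCC 27853 held continuously at half the MIC for up to 38 days. […] The new minimal inhibitory concentration is read by visual inspection, confirmed by agar dilution, and the drug level raised to match.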

[2] = test system: Staphylococcus aureus; assay: Antibacterial activity against Staphylococcus aureus ATCC 25923 by microdilution assay; format: functional
Outline: (§1)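 Broth microdilution MIC per CLSI recommendations, fresh culture in cation-adjusted Mueller-Hinton broth, starting inoculum 10^6 cells.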

[3] = test system: Staphylococcus aureus; assay: Antibacterial activity against Staphylococcus aureus SA-1 expressing NorA pump by microdilution assay
[4] = test system: Staphylococcus aureus; assay: Antibacterial activity against methicillin-resistant Staphylococcus aureus ATCC 33592 by microdilution assay; format: functional; outline: as §1
[5] = test system: Pseudomonas aeruginosa; assay: Antibacterial activity against Pseudomonas aeruginosa ATCC 27853 by microdilution assay; format: functional
Outline: (§2)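 Broth microdilution per CLSI recommendations, using a fresh culture in cation-adjusted Mueller-Hinton broth (CA-MHB) and a starting inoculum of 10^6 cells; the MIC is the value read.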

[6] = test system: Pseudomonas aeruginosa; assay: Antibacterial activity against Pseudomonas aeruginosa FO3 harboring AAC6'-2A by microdilution assay; format: functional; outline: as §1
[7] = test system: Pseudomonas aeruginosa; assay: Antibacterial activity against Pseudomonas aeruginosa PA22 harboring surexp MexXY by microdilution assay; format: functional; outline: as §1
[8] = test system: Pseudomonas aeruginosa; assay: Antibacterial activity against Pseudomonas aeruginosa PA406 harboring triABC deletion mutant by microdilution assay; format: functional; outline: as §1
[9] = test system: Acinetobacter lwoffii; assay: Antibacterial activity against Acinetobacter lwoffii ATCC 17925 by microdilution assay; format: functional; outline: as §2
[10] = test system: Acinetobacter lwoffii; assay: Antibacterial activity against Acinetobacter lwoffii AI.88-483 harboring APH3'-6A by microdilution assay; format: functional; outline: as §1
[11] = test system: Escherichia coli; assay: Antibacterial activity against Escherichia coli PAZ505H8101 harboring AAC6'-1B by microdilution assay; format: functional; outline: as §1
[12] = test system: Escherichia coli; assay: Antibacterial activity against Escherichia coli L8058.1 harboring ANT2'-1A by microdilution assay; format: functional; outline: as §1
[13] = test system: Klebsiella pneumoniae; assay: Antibacterial activity against Klebsiella pneumoniae 700603 by microdilution assay; format: functional; outline: as §2
[14] = (§3) Cytotoxicity against mouse J774 cells assessed as cell viability at 10 uM after 24 hrs by MTT assay relative to control; format: cell-based; conditions: J774 cells, read-out: Activity
Outline: (§4)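 Murine J774 macrophages are exposed for 24 h to compound at 10 or 30 µM, then given 0.2 mg/mL MTT for 1 h. The reaction is stopped with DMSO and OD read at 570 nm; viability is metabolic activity as % of control. The number of independent experiments is given per value.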

[15] = (§5) Cytotoxicity against mouse J774 cells assessed as cell viability at 30 uM after 24 hrs by MTT assay relative to control; format: cell-based; conditions: J774 cells, read-out: Activity; outline: as §4
[16] = test system: Escherichia coli; assay: microbe, parasite or virus in culture; conditions: ATCC 25922
[17] = test system: J774; assay: as §3; format: cell-based; conditions: j774, 24 h, 10 µM; outline: as §4
[18] = test system: J774; assay: as §5; format: cell-based; conditions: j774, 24 h, 30 µM; outline: as §4
[19] = test system: Pseudomonas aeruginosa; assay: Antibacterial activity against Pseudomonas aeruginosa ATCC 27853 after 15 to 38 days by microdilution assay; format: functional
[20] = test system: Pseudomonas aeruginosa; assay: microbe, parasite or virus in culture; conditions: ATCC 27853

Row | Compound | Activity [1] | MIC [2] [µg/mL] | MIC [3] [µg/mL] | MIC [4] [µg/mL] | MIC [5] [µg/mL] | MIC [6] [µg/mL] | MIC [7] [µg/mL] | MIC [8] [µg/mL] | MIC [9] [µg/mL] | MIC [10] [µg/mL] | MIC [11] [µg/mL] | MIC [12] [µg/mL] | MIC [13] [µg/mL] | viability at 24 h, 10 µM [14] [%] | viability at 24 h, 30 µM [15] [%] | MIC [16] [µg/mL] | Activity [17] [%] | Activity [18] [%] | MIC [19] [µg/mL] | MIC [20] [µg/mL]
1 | NC[C@H]1O[C@H](O[C@H]2[C@H](O)[C@@H](O)[C@H](N)C[C@@H]2N)[C@H](N)[C@@H](OCCCc2ccc3ccccc3c2)[C@@H]1OCCCc1ccc2ccccc2c1 | Active |  |  |  |  |  |  |  |  |  |  |  |  |  |  |  |  |  |  | 
2 | CCCCCCCCCCCO[C@@H]1[C@@H](N)[C@@H](O[C@H]2[C@H](O)[C@@H](OCCCCCCC)[C@H](N)C[C@@H]2N)O[C@H](CN)[C@H]1O |  | 1 (≈ 1.74 µM) | 32 (≈ 55.7 µM) | 1 (≈ 1.74 µM) | 2 (≈ 3.48 µM) | 4 (≈ 6.96 µM) | 4 (≈ 6.96 µM) | 2 (≈ 3.48 µM) | 2 (≈ 3.48 µM) | > 128 | 2 (≈ 3.48 µM) | 4 (≈ 6.96 µM) | 4 (≈ 6.96 µM) | 88.4 | 39.1 | 2 (≈ 3.48 µM) |  |  |  | 
3 | CCCCCCCO[C@@H]1[C@@H](N)[C@@H](O[C@H]2[C@H](O)[C@@H](O)[C@H](N)C[C@@H]2N)O[C@H](CN)[C@H]1O |  | > 128 | > 128 | > 128 | > 128 | > 128 | > 128 | > 128 | 64 (≈ 152 µM) | > 128 | > 128 | > 128 | > 128 | 77.5 | 70.2 | > 128 |  |  |  | 
4 | GENTAMICIN |  |  |  |  |  |  |  |  |  |  |  |  |  |  |  |  | 88.4 | 82.9 |  | 
5 | NC[C@H]1O[C@H](O[C@H]2[C@H](O)[C@@H](OCCCc3ccc4ccccc4c3)[C@H](N)C[C@@H]2N)[C@H](N)[C@@H](OCCCc2ccc3ccccc3c2)[C@@H]1O | Active | 2 (≈ 3.04 µM) | 2 (≈ 3.04 µM) | 2 (≈ 3.04 µM) | 8 to 16 (≈ 12.1 to 24.3 µM) | 16 (≈ 24.3 µM) | 16 (≈ 24.3 µM) | 2 to 4 (≈ 3.04 to 6.07 µM) | 4 (≈ 6.07 µM) | 32 to 64 (≈ 48.6 to 97.1 µM) | 4 to 8 (≈ 6.07 to 12.1 µM) | 16 (≈ 24.3 µM) | 32 (≈ 48.6 µM) | 91.1 | 89.5 | 8 (≈ 12.1 µM) |  |  |  | 
6 | CCCCCCCCCCCO[C@@H]1[C@@H](O)[C@H](O[C@H]2O[C@H](CN)[C@@H](O)[C@H](OCCCCCCC)[C@H]2N)[C@@H](N)C[C@H]1N |  | 1 (≈ 1.74 µM) | 1 (≈ 1.74 µM) | 1 (≈ 1.74 µM) | 2 (≈ 3.48 µM) | 4 (≈ 6.96 µM) | 4 (≈ 6.96 µM) | 2 (≈ 3.48 µM) | 2 (≈ 3.48 µM) | > 128 | 4 (≈ 6.96 µM) | 4 (≈ 6.96 µM) | 8 (≈ 13.9 µM) | 82.9 | 38.8 | 16 (≈ 27.8 µM) |  |  |  | 
7 | CCCCCCCCCCO[C@@H]1[C@@H](N)[C@@H](O[C@H]2[C@H](O)[C@@H](OCCCCCCCCCC)[C@H](N)C[C@@H]2N)O[C@H](CN)[C@H]1O |  | 1 (≈ 1.66 µM) | 1 (≈ 1.66 µM) | 1 to 2 (≈ 1.66 to 3.32 µM) | 4 (≈ 6.63 µM) | 4 (≈ 6.63 µM) | 4 (≈ 6.63 µM) | 8 (≈ 13.3 µM) | 2 (≈ 3.32 µM) | 64 (≈ 106 µM) | 8 (≈ 13.3 µM) | 128 (≈ 212 µM) | 16 (≈ 26.5 µM) | 85.5 | 14.5 | 2 (≈ 3.32 µM) |  |  |  | 
8 | CCCCCCCCCO[C@@H]1[C@@H](N)[C@@H](O[C@H]2[C@H](O)[C@@H](OCCCCCCCCC)[C@H](N)C[C@@H]2N)O[C@H](CN)[C@H]1O |  | 1 (≈ 1.74 µM) | 1 (≈ 1.74 µM) | 2 to 4 (≈ 3.48 to 6.96 µM) | 2 to 4 (≈ 3.48 to 6.96 µM) | 4 to 8 (≈ 6.96 to 13.9 µM) | 4 (≈ 6.96 µM) | 2 to 4 (≈ 3.48 to 6.96 µM) | 2 (≈ 3.48 µM) | 16 (≈ 27.8 µM) | 2 to 4 (≈ 3.48 to 6.96 µM) | 2 to 4 (≈ 3.48 to 6.96 µM) | 4 (≈ 6.96 µM) | 86.7 | 67.4 | 2 to 4 (≈ 3.48 to 6.96 µM) |  |  | 4 (≈ 6.96 µM) | 
9 | O=C(O)c1cn(C2CC2)c2cc(N3CCNCC3)c(F)cc2c1=O [CIPROFLOXACIN] | Active |  |  |  |  |  |  |  |  |  |  |  |  |  |  |  |  |  |  | 16 (≈ 48.3 µM)
10 | CCCCCCCCO[C@@H]1[C@@H](N)[C@@H](O[C@H]2[C@H](O)[C@@H](OCCCCCCCC)[C@H](N)C[C@@H]2N)O[C@H](CN)[C@H]1O |  | 1 (≈ 1.83 µM) | 1 (≈ 1.83 µM) | 2 (≈ 3.66 µM) | 2 (≈ 3.66 µM) | 8 (≈ 14.6 µM) | 8 (≈ 14.6 µM) | 2 (≈ 3.66 µM) | 2 to 4 (≈ 3.66 to 7.32 µM) | 128 (≈ 234 µM) | 2 to 4 (≈ 3.66 to 7.32 µM) | 4 (≈ 7.32 µM) | 8 (≈ 14.6 µM) | 91.3 | 65.1 | 4 (≈ 7.32 µM) |  |  |  | 
